Laboratory results taken from publication PMC5288965 (Journal of Advanced Pharmaceutical Technology & Research, 2017).
In brackets after ≈: the same amount, converted by molar mass. Entries after “also recorded” stand apart in the source; their conditions may differ. Where two headings read alike, the source gives them in different places.

Columns and labels:
yeast α-glucosidase = yeast α-glucosidase (Saccharomyces cerevisiae, UniProt P53341); assay: Inhibition of yeast alpha-glucosidase activity; type: biochemical
yeast α-glucosidase, sequence (P53341 whole entry): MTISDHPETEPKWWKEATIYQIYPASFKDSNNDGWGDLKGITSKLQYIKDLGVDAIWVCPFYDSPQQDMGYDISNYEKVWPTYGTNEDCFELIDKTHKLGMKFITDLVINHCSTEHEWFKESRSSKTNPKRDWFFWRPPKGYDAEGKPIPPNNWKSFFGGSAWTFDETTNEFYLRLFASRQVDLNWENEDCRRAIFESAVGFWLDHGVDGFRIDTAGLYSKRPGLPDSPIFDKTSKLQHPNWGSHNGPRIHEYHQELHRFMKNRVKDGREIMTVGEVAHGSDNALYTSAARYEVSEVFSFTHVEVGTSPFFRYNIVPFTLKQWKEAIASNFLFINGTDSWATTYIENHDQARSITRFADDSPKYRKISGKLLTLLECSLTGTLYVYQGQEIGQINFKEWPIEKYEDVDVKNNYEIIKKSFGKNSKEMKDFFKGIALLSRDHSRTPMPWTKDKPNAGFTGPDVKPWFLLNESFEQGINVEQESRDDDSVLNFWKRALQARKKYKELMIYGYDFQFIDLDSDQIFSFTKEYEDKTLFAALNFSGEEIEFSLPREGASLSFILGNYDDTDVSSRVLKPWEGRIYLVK

[1] = target: rat intestinal α-glucosidase; assay: Inhibition of rat alpha-glucosidase activity; type: biochemical; details: for IC50 Rat α-glucosidase: 1 mM PNPG substrate, triplicate; for % inhibition of rat α-glucosidase: at 1.25 mg/ml
[2] = target: T1, porcine pancreatic α-amylase (Sus scrofa, UniProt P00690); assay: Inhibition of pancreatic alpha-amylase activity; type: biochemical
T1 sequence (P00690 16-511): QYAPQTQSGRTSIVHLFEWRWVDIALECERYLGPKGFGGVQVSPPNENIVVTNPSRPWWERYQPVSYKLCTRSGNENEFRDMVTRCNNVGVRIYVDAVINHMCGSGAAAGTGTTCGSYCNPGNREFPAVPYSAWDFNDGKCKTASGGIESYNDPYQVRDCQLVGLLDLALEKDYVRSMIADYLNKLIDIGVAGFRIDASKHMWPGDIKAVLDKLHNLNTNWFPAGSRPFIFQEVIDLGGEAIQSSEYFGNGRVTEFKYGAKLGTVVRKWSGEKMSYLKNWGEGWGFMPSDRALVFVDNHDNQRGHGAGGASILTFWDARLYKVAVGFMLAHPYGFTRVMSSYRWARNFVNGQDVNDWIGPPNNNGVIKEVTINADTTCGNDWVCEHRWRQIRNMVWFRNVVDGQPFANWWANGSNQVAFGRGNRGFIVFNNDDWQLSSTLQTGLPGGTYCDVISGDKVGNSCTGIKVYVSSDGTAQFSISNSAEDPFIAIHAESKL

[3] = system: BT474 ductal carcinoma cells; assay: MTT assay, BT474; type: cell-based; details: Homo sapiens, BT-474, 48 h, read-out: IC50 BT474
Method in brief: (§1)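 Cells grown in RPMI 1640 with 5% fetal calf serum at 37°C, 5% CO2. Seeded 5,000 cells per well, 24 h, then test compound in DMSO added (vehicle DMSO, or water for the reference drug), 48 h at 37°C. MTT solution (5 mg/ml) added for 4 h, medium removed, formazan dissolved in DMSO plus 0.1 mol/l glycine, A540 read. Run in quadruplicate.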

[4] = system: Chago K-1 bronchogenic carcinoma cells; assay: MTT assay, Chago K-1; type: cell-based; details: Homo sapiens, ChaGo-K-1, 48 h, read-out: IC50 Chago-K1
Method in brief: as §1

[5] = system: Hep-G2 liver hepatoblastoma cells; assay: MTT assay, Hep-G2; type: cell-based; details: Homo sapiens, HepG2, 48 h, read-out: IC50 Hep-G2
Method in brief: as §1

[6] = system: Kato-III gastric carcinoma cells; assay: MTT assay, Kato-III; type: cell-based; details: Homo sapiens, 48 h, read-out: IC50 Kato-III
Method in brief: as §1

[7] = system: SW 620 colon adenocarcinoma cells; assay: MTT assay, SW 620; type: cell-based; details: Homo sapiens, SW-620, 48 h, read-out: IC50 SW620
Method in brief: as §1

[8] = system: CCD-986SK skin fibroblast cells; assay: MTT assay, normal skin fibroblast; type: cell-based, human
Method in brief: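 Culture medium was Dulbecco's modified Eagle's medium, 37°C, 5% CO2. Cells were seeded at 5,000 per well for 24 h and exposed to test compound in DMSO for 48 h at 37°C. MTT (5 mg/ml solution) was added for 4 h, medium was removed, formazan was dissolved in DMSO with 0.1 mol/l glycine, and A540 was read. Run in quadruplicate.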

[9] = system: WI-38 VA-13 subline 2RA lung fibroblast cells; assay: MTT assay, normal lung fibroblast; type: cell-based, human
Method in brief: as §1

[10] = system: all tested cancer cell lines (BT474, Chago K-1, Hep-G2, Kato-III, SW 620); assay: MTT assay, all tested cancer cell lines together; type: cell-based, human
Method in brief: as §1

α-glucosidase = details: cited from earlier work
α-amylase = details: cited from earlier work
[11] = read-out: % inhibition of pancreatic α-amylase

**Q.** Which results are given for `O=c1c2cc(O)c(O)cc2oc2cc(O)c([C@@H]3O[C@H](CO)[C@@H](O)[C@H](O)[C@H]3O)c(O)c12` [Mangiferin, 1,3,6,7-Tetrahydroxyxanthone C2-ß-D-glucoside]?
**A.** inhibition at 2500 µg/mL (yeast α-glucosidase; read-out: % inhibition of yeast α-glucosidase): 93.3%; IC50 Rat α-glucosidase [1]: 433.3 µg/mL (≈ 1030 µM); IC50 Rat α-glucosidase ([1]; listed as mangiferin): 430 µg/mL (≈ 1020 µM); % inhibition of rat α-glucosidase [1]: 92.6%; IC50 [2]: 2.48 mM; inhibition at 5000 µg/mL [2, 11]: 95.6%; IC50 [3]: > 200 µg/mL; IC50 [4]: > 200 µg/mL; IC50 [5]: > 200 µg/mL; IC50 [6]: > 200 µg/mL; IC50 [7]: > 200 µg/mL; IC50 ([8]; Homo sapiens, CCD-986Sk, 48 h, read-out: IC50 CCD): > 200 µg/mL; effect on % survival of skin fibroblast normal cell line ([8]; MTT, listed as mangiferin): tended to increase the survival; also recorded: increased % survival of skin fibroblast; IC50 ([9]; Homo sapiens, WI-38 VA13, 48 h, read-out: IC50 Wi-38): > 200 µg/mL; effect on survival of lung fibroblast normal cell line ([9]; at high dose, MTT): tended to increase the survival; effect on % survival of tested cancer cells [10]: did not significantly affect % survival; effect on % survival of tested cancer cells ([10]; listed as mangiferin): did not show significantly toxicity; IC50 α-glucosidase (α-glucosidase): 41.88 µg/mL (≈ 99.2 µM); IC50 α-amylase (α-amylase): 74.35 µg/mL (≈ 176 µM)

**Q.** Which results are given for `C[C@H]1O[C@H](O[C@H]2[C@H](O)[C@@H](O)[C@@H](O[C@H]3[C@H](O)[C@@H](O)C(O)O[C@@H]3CO)O[C@@H]2CO)[C@H](O)[C@@H](O)[C@@H]1N[C@H]1C=C(CO)[C@@H](O)[C@H](O)[C@H]1O` (some centres unmarked) [Acarbose]?
**A.** % inhibition of yeast α-glucosidase (yeast α-glucosidase; at 40 mg/ml): 73.9%; IC50 Rat α-glucosidase [1]: 449.3 µg/mL (≈ 696 µM); % inhibition of rat α-glucosidase [1]: 58.7%; inhibition at 156 µg/mL [2, 11]: 73.9%
